# High-throughput results deposited in PubChem by several laboratories.
# CYP2C9 inhib: inhibitors of human CYP2C9; P11712; hit rate 20% among 96,000; CYP2C9 Supersomes, luciferin-H conversion, luminescence; AID 777; inhibition, % at 5 µM;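 active means blocking of liver enzyme CYP2C9 beyond about 50% at 5 µM, limit read from the data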
# CYP2C19 inh: blocks human cytochrome P450 2C19; AID 778; hit rate 21% among 96,000; inhibition, % at 5 µM; P33261; CYP2C19 Supersomes, luciferin-H EGE luminescence, 30 min;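 active means CYP2C19 inhibition above a set limit at 5 µM in the primary screen, cut at about 50% in these data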;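 further: plate controls were negative control wells for no effect and 2.5 mM tranylcypromine positive control for full effect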
# Target sequence (P33261 whole entry, looked up): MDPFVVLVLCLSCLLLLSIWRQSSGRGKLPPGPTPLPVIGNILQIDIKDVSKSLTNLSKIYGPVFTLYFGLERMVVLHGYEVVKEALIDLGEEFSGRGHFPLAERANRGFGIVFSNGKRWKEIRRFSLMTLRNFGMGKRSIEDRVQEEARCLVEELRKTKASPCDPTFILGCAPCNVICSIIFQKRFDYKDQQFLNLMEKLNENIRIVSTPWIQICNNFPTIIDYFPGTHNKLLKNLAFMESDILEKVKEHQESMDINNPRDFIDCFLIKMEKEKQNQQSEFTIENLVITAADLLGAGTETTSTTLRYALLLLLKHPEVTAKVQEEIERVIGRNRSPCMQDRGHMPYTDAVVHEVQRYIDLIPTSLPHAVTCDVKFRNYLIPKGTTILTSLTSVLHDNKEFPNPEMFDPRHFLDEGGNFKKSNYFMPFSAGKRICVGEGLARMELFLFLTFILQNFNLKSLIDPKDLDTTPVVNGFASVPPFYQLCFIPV
# E coli WT exp: blocks growth of wild type E. coli BW25113. OD600 absorbance. growth inhibition, % at 100 µM. AID 710. hit rate 0.15% among 98,000;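 active means growth inhibition above about 50% at one test dose, limit read from the data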;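 further: growth measured after 20 h incubation at 37 °C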
# CYP2C9 activ: activators of human CYP2C9; recombinant CYP2C9, luciferin-H conversion, luminescence; active compounds read high; factor 1 = untreated enzyme, 0 = blocked; activation factor at 5 µM; hit rate 1.4% among 96,000;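 active means activation factor of 2 or more for CYP2C9 at a 5 µM dose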;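 further: 0 = sulfaphenazole-blocked wells and 1 = vehicle-only wells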
# CYP2C19 activ: increases human CYP2C19 enzyme activity | P33261 | recombinant CYP2C19, luciferin-H EGE luminescence; active compounds read high; 0 = fully inhibited enzyme, 1 = untreated enzyme | activation factor at 5 µM | 96,000 tested, under 10 active | AID 1025;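 active means activation factor of at least 2 at 5 µM in the primary screen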;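 further: 0 = wells with 2.5 mM tranylcypromine and 1 = vehicle-only wells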
# tolC growth inh: growth inhibitors of E. coli BW25113 tolC mutant. OD615. growth inhibition, % at 10 µM (by protocol). hit rate 2.2% among 65,000. AID 573;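 active means growth inhibition at or above a cutoff equal to the mean over every tested compound plus 3 SD, cut at about 60% in these data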;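 further: growth measured after 20 h incubation at 37 °C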
#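 Material: E. coli BW25113 ΔtolC::kan, tolC deletion mutant strain. Measure: percent growth inhibition. Schedule: 37 °C, 20 h exposure. Doses: single-point testing at 10 µM. Signal: A615 absorbance measurement. Buffer or medium: kanamycin-containing LB broth (50 µg/mL).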
# Active calls of the source: *; / = not tested or not shown. Rows were chosen to be rich in hits. Some 29% of all compounds tested hit in one or more screens of this group.
SMILES,CYP2C9 inhib,CYP2C19 inh,E coli WT exp,CYP2C9 activ,CYP2C19 activ,tolC growth inh
Cc1ccc(NC(=O)CSc2nnc(-c3ccccc3C)o2)cc1C,10.2,-2.4,-14.0,0.9,1,16.6
O=C(OCC(=O)c1ccccc1Br)c1ccccn1,-4.7,0.0,1.0,1,1,-7.6
CCC(c1nnnn1Cc1ccc2c(c1)OCO2)N1CCN(c2ccc(OC)cc2)CC1 (stereo not given),83.0*,72.9*,-18.0,0.2,0.3,12.2
C#CCn1c(=NC(=O)c2ccc(Br)s2)sc2cccc(OC)c21,-72.3,1.0,-5.0,1.7,1,/
O=C(C1CC(c2ccc(F)cc2)=NO1)N1CCCCC1 (stereo not given),/,/,1.0,/,/,-7.8
CCOC(=O)CSc1nc2ccc(N3CCOCC3)cc2c(=O)n1Cc1ccc2c(c1)OCO2,74.8*,81.1*,-4.0,0.3,0.2,20.2
CCOC(=O)c1c(NC(=O)CSc2nnc(-c3ccccc3)n2CC)sc(C(C)=O)c1C,97.3*,89.7*,-2.0,0,0.1,51.3
COc1ccc(S(=O)(=O)N(C)CC(=O)Nc2ccc(C(F)(F)F)cc2)cc1Cl,56.6*,6.7,-21.0,0.4,0.9,/
CC1(C)C(N(O)C(=O)Nc2ccc(Cl)cc2)N(c2ccc(Cl)cc2)C(=O)N1CC(=O)NN (stereo not given),40.6,35.2,7.0,0.6,0.6,/
O=C(CSc1nnc(CCCO)n1-c1ccccc1)NCCc1ccccc1,9.6,20.9,-3.0,0.9,0.8,-1.0
O=C(C1CC(c2ccccc2O)=NO1)N1CCCCC1 (stereo not given),47.2,70.3*,11.0,0.5,0.3,/
O=C(CCC1CCCC1)NC1CCCCC1,27.9,56.9*,4.0,0.7,0.4,/
O=C(CSc1nc2cc(S(=O)(=O)N3CCOCC3)ccc2o1)NC1CCCc2ccccc21 (stereo not given),60.3*,73.7*,-12.0,0.4,0.3,18.1
C=CCOc1nc(N2CCCC2)nc(N2CCCC2)n1,-0.7,-0.1,1.0,1,1,-10.5
O=C(CSc1nnc(Cc2ccccc2)n1-c1ccc(Cl)cc1)N1CCOCC1,0.8,7.7,1.0,1,0.9,3.0
O=C(CSc1nnc(-c2ccc(F)cc2)o1)Nc1ccc(S(=O)(=O)N2CCCCCC2)cc1,-5.8,2.4,-12.0,1.1,1,-0.6
S=C(NCCc1ccccc1)Nc1ccc(Cl)cc1Cl,46.3,85.6*,23.0,0.5,0.1,/
Oc1ccc(Br)cc1/C=N/N1CCN(Cc2ccccc2)CC1,-10.3,2.2,1.0,1.1,1,/
COc1ccc(OC)c(NC(=O)CSc2nnc(Cn3c(=O)sc4ccccc43)n2C)c1,/,/,-2.0,/,/,-4.0
Cc1oc(-c2ccccc2F)nc1CS(=O)(=O)CC(=O)NC1CCCC1,51.5*,14.3,6.0,0.5,0.9,9.9
Cc1ccc2cc(CN(Cc3nnnn3Cc3ccco3)CC3CCCO3)c(=O)[nH]c2c1C (stereo not given),86.2*,82.2*,7.0,0.1,0.2,9.4
O=C(COC(=O)c1ccccc1NC(=O)c1ccco1)NCc1ccc2c(c1)OCO2,46.8,12.0,3.0,0.5,0.9,18.5
CN1CCC(OC(=O)COc2ccc(C(C)(C)C)cc2)CC1,4.1,5.5,5.0,1,0.9,-16.7
CCN(CC)S(=O)(=O)c1cc([N+](=O)[O-])ccc1NNC(=O)Nc1ccc(F)cc1,12.6,6.0,8.0,0.9,0.9,/
O=C(CCCc1nc(-c2ccccc2)no1)NCc1cccnc1,31.1,20.8,-2.0,0.7,0.8,-12.4
SMILES,CYP2C9 inhib,CYP2C19 inh,E coli WT exp,CYP2C9 activ,CYP2C19 activ,tolC growth inh
COc1ccc(C(C#N)Nc2ccccc2OC)cc1 (stereo not given),-23.9,22.0,1.0,1.2,0.8,8.8
O=C(CSCc1c(Cl)cccc1Cl)Nc1ccc2c(c1)OCO2,75.0*,12.3,-3.0,0.3,0.9,/
O=c1c([N+](=O)[O-])cc(C(F)(F)F)cn1Cc1c(Cl)cccc1Cl,19.6,46.5,-3.0,0.8,0.5,/
CC1=C(C#N)C(c2cccnc2)C2=C(CC(c3ccc(Cl)cc3)CC2=O)N1 (stereo not given),72.8*,91.8*,10.0,0.3,0.1,/
O=C(COC(=O)[C@H](Cc1ccccc1)NC(=O)c1ccco1)NCc1ccccc1,90.6*,70.9*,-2.0,0.1,0.3,/
CCOC(=O)C1CCCN(C(=O)c2cc3nc(-c4cccc(OC)c4)cc(C(F)(F)F)n3n2)C1 (stereo not given),83.7*,86.4*,-4.0,0.2,0.1,43.3
N#Cc1c(-n2cccc2/C=N/O)sc2c1CCCC2,-176.5,40.5,23.0,2.8*,0.6,45.8
CC(C)c1ccc(OCC(=O)NCc2ccco2)cc1,74.5*,90.3*,5.0,0.3,0.1,7.3
O=C(CSCC(=O)N1CCOCC1)Nc1ccccc1,-5.3,57.1*,5.0,1.1,0.4,-0.3
Cc1ccc(NC(=O)c2c(-c3c(F)cccc3Cl)noc2C)cc1F,92.0*,83.4*,-5.0,0.1,0.2,21.0
COc1ccc(-c2nnc(NC(=O)c3ccccc3C)o2)cc1,/,/,/,/,/,100.0*
COc1cccc(-c2ccc(=O)n(CC(=O)Nc3cc4c(cc3NC(C)=O)OCCO4)n2)c1,38.5,68.8*,-6.0,0.6,0.3,-12.7
COC(=O)c1[nH]c2ccccc2c1NC(=O)CNC1CCCCC1,-17.3,-10.7,3.0,1.2,1.1,0.4
Clc1ccccc1-c1ccc(CN2CCN(c3ccccc3)CC2)o1,64.4*,74.3*,3.0,0.4,0.3,/
COc1cc(C(=O)N2CCN(C(=O)COc3ccc4ccccc4c3)CC2)cc(OC)c1OC,35.0,18.3,7.0,0.7,0.8,1.3
COc1ccc(OC)c(S(=O)(=O)N2CCN(C34CC5CC(CC(C5)C3)C4)CC2)c1,-23.8,15.9,6.0,1.2,0.8,23.9
O=C(OC1CCOC1=O)c1cc(-c2ccc(Br)cc2)nc2ccccc12 (stereo not given),51.5*,0.3,-15.0,0.5,1,/
COc1ccc2[nH]c(=O)c(CN(C(=O)c3cccnc3)c3ccccc3)cc2c1,35.4,15.9,-4.0,0.6,0.8,/
CCOc1ccc(S(=O)(=O)Nc2ccc3c(c2)OCO3)c2cccnc12,38.1,81.8*,9.0,0.6,0.2,1.1
Cc1cnn(-c2cc(Oc3ccccc3)ncn2)c1,5.0,35.6,5.0,0.9,0.6,-3.4
O=C(Nc1ccccc1)N1CC=C(c2ccc(F)cc2)CC1,29.8,56.5*,8.0,0.7,0.4,31.3
